Results published in ChEMBL document CHEMBL2331169, “Search for α3β₂/₃γ2 subtype selective ligands that are stable on human liver microsomes” (Bioorg Med Chem, 2013).
The source made the active and inactive calls. The rule behind the calls is not given here.

Assays:
[1] = Metabolic stability in heat inactivated human liver microsomes assessed as compound remaining at 10 uM measured at 60 mins by LC-MS/MS analysis relative to control; type: ADME, Microsome; settings: read-out: Stability
Outline: (§1)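 Control incubation with heat-inactivated human liver microsomes (0.5 mg protein/ml) in 100 mM phosphate pH 7.4, 37 °C, sampled at 0 and 60 min. Samples quenched in acetonitrile with internal standard and analysed by LC-MS/MS. Percent remaining is the peak-area ratio relative to 0 min ×100; duplicates.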

[2] = Metabolic stability in human liver microsomes assessed as compound remaining at 10 uM measured at 60 mins by LC-MS/MS analysis relative to control; type: ADME, Microsome; settings: read-out: Stability
Outline: (§2)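 Pooled human liver microsomes (150 donors, 0.5 mg protein/ml) with 2.5 mM NADPH and 3.3 mM MgCl2 in 100 mM phosphate pH 7.4, 0.1% DMSO final, 37 °C, reaction started with microsomes. Aliquots quenched in cold acetonitrile with internal standard; LC-MS/MS in positive-ion ESI MRM mode. Percent remaining is analyte/internal-standard peak-area ratio versus 0 min ×100; duplicates.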

[3] = Metabolic stability in human liver microsomes assessed as compound remaining at 10 uM measured at 30 mins by LC-MS/MS analysis relative to control; type: ADME, Microsome; settings: read-out: Stability; outline: as §2
[4] = Metabolic stability in human liver microsomes assessed as compound remaining at 10 uM measured at 15 mins by LC-MS/MS analysis relative to control; type: ADME, Microsome; settings: read-out: Stability; outline: as §2
[5] = (§3) Metabolic stability in heat inactivated human liver microsomes assessed as compound remaining at 1 uM measured at 60 mins by LC-MS/MS analysis relative to control; type: ADME, Microsome; settings: heat-inactivated liver microsomes, read-out: Stability; outline: as §1
[6] = (§4) Metabolic stability in human liver microsomes assessed as compound remaining at 1 uM measured at 60 mins by LC-MS/MS analysis relative to control; type: ADME, Microsome; settings: liver microsomes, read-out: Stability; outline: as §2
[7] = (§5) Metabolic stability in human liver microsomes assessed as compound remaining at 1 uM measured at 30 mins by LC-MS/MS analysis relative to control; type: ADME, Microsome; settings: liver microsomes, read-out: Stability; outline: as §2
[8] = Metabolic stability in human liver microsomes assessed as compound remaining at 1 uM measured at 15 mins by LC-MS/MS analysis relative to control; type: ADME, Microsome; settings: read-out: Stability; outline: as §2
[9] = molecular target: T1, GABA A receptor alpha-5/beta-3/gamma-2 (Rattus norvegicus) (UniProt P18508+P19969+P63079); experiment: Agonist activity at rat GABAA alpha5beta3gamma2 receptor expressed in Xenopus oocytes assessed as stimulation of GABA-induced chloride current at 1 uM incubated 30 secs prior to GABA induction measured after 15 mins by two-electrode voltage clamp assay relative to control; type: cell-based; settings: Oocyte
Outline: (§6)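 Rat GABAA β3 and γ2 cDNAs plus α1, α2, α3 or α5 cDNA injected into Xenopus oocytes; follicle layers removed 36 h later. Two-electrode recording with […]-filled electrodes; oocytes perfused with Ringer (90 mM NaCl, 5 mM HEPES pH 7.4, 1 mM MgCl2, KCl, CaCl2) switched to GABA at EC3 with drug (0.1% DMSO final). Mean ± SEM, 3–4 oocytes, ≥2 batches.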

[10] = molecular target: T1, GABA A receptor alpha-5/beta-3/gamma-2 (Rattus norvegicus); experiment: Agonist activity at rat GABAA alpha5beta3gamma2 receptor expressed in Xenopus oocytes assessed as stimulation of GABA-induced chloride current at 100 nM incubated 30 secs prior to GABA induction measured after 15 mins by two-electrode voltage clamp assay relative to control; type: cell-based; settings: Oocyte; outline: as §6
[11] = molecular target: Gamma-aminobutyric acid receptor subunit alpha-3 (Rattus norvegicus) (UniProt P20236); experiment: Agonist activity at rat GABAA alpha3beta3gamma2 receptor expressed in Xenopus oocytes assessed as stimulation of GABA-induced chloride current at 1 uM incubated 30 secs prior to GABA induction measured after 15 mins by two-electrode voltage clamp assay relative to control; type: cell-based; settings: Oocyte; outline: as §6
[12] = molecular target: Gamma-aminobutyric acid receptor subunit alpha-3 (Rattus norvegicus) (UniProt P20236); experiment: Agonist activity at rat GABAA alpha3beta3gamma2 receptor expressed in Xenopus oocytes assessed as stimulation of GABA-induced chloride current at 100 nM incubated 30 secs prior to GABA induction measured after 15 mins by two-electrode voltage clamp assay relative to control; type: cell-based; settings: Oocyte; outline: as §6
[13] = molecular target: T2, GABA A receptor alpha-2/beta-2/gamma-2 (Rattus norvegicus) (UniProt P18508+P23576+P63138); experiment: Agonist activity at rat GABAA alpha2beta3gamma2 receptor expressed in Xenopus oocytes assessed as stimulation of GABA-induced chloride current at 1 uM incubated 30 secs prior to GABA induction measured after 15 mins by two-electrode voltage clamp assay relative to control; type: cell-based; settings: Oocyte; outline: as §6
[14] = molecular target: T2, GABA A receptor alpha-2/beta-2/gamma-2 (Rattus norvegicus); experiment: Agonist activity at rat GABAA alpha2beta3gamma2 receptor expressed in Xenopus oocytes assessed as stimulation of GABA-induced chloride current at 100 nM incubated 30 secs prior to GABA induction measured after 15 mins by two-electrode voltage clamp assay relative to control; type: cell-based; settings: Oocyte; outline: as §6
[15] = molecular target: T3, GABA-A receptor; alpha-1/beta-2/gamma-2 (Rattus norvegicus) (UniProt P18508+P62813+P63138); experiment: Agonist activity at rat GABAA alpha1beta3gamma2 receptor expressed in Xenopus oocytes assessed as stimulation of GABA-induced chloride current at 1 uM incubated 30 secs prior to GABA induction measured after 15 mins by two-electrode voltage clamp assay relative to control; type: cell-based; settings: Oocyte; outline: as §6
[16] = molecular target: T3, GABA-A receptor; alpha-1/beta-2/gamma-2 (Rattus norvegicus); experiment: Agonist activity at rat GABAA alpha1beta3gamma2 receptor expressed in Xenopus oocytes assessed as stimulation of GABA-induced chloride current at 100 nM incubated 30 secs prior to GABA induction measured after 15 mins by two-electrode voltage clamp assay relative to control; type: cell-based; settings: Oocyte; outline: as §6
[17] = tested on: Liver microsomes; experiment: as §4; type: ADME, Microsome; settings: microsomes, 1 h, 1 µM; outline: as §2
[18] = tested on: Liver microsomes; experiment: as §5; type: ADME, Microsome; settings: microsomes, 0.5 h, 1 µM; outline: as §2
[19] = tested on: Rattus norvegicus; experiment: Sedative activity in rat assessed as reduction of D-amphetamine sulfate-induced locomotion at 10 to 100 mg/kg, ip administered 20 mins prior to testing measured for 90 mins relative to vehicle-treated control; type: functional, organism-based
Outline: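 Rats kept ≥10 days on a reversed light/dark cycle. Drug or saline (2 ml/kg) given i.p. 20 min before an open-field arena; spontaneous x–y locomotion recorded 30 min by beam breaks. D-amphetamine sulfate 0.5 mg/kg i.p. then given, and locomotion recorded a further 90 min.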

[20] = tested on: Rattus norvegicus; experiment: Anxiolytic activity in rat assessed as increase in time spent in lighted area at 10 to 100 mg/kg, ip administered 20 mins prior to testing measured for 30 mins by light/dark cycle test relative to vehicle-treated control; type: functional, organism-based
[21] = tested on: Liver microsomes; experiment: as §3; type: ADME, Microsome; settings: microsomes, 1 h, 1 µM; outline: as §1

Chain of Gamma-aminobutyric acid receptor subunit alpha-3 (Rattus norvegicus) (P20236 whole entry): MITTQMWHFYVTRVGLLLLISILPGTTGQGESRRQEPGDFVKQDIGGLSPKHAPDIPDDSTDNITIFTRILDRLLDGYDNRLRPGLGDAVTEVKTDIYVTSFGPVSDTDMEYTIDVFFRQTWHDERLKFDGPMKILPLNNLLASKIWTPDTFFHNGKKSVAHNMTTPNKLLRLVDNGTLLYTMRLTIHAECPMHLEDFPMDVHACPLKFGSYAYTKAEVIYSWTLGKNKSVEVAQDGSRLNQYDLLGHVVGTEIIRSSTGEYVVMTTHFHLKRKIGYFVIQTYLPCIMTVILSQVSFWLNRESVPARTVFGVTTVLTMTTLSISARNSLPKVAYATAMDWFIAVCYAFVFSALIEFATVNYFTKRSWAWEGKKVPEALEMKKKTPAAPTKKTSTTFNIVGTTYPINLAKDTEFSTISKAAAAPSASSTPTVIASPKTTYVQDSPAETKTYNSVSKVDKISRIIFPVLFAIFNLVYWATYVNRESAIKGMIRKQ

Row | Compound | remaining at 1 h, 10 µM [1] [%] | remaining at 1 h, 10 µM [2] [%] | remaining at 0.5 h, 10 µM [3] [%] | remaining at 0.25 h, 10 µM [4] [%] | remaining at 1 h, 1 µM [5] [%] | remaining at 1 h, 1 µM [6] [%] | remaining at 0.5 h, 1 µM [7] [%] | remaining at 0.25 h, 1 µM [8] [%] | Activity [9] [%] | Activity [10] [%] | Activity [11] [%] | Activity [12] [%] | Activity [13] [%] | Activity [14] [%] | Activity [15] [%] | Activity [16] [%] | other results
1 | C#Cc1ccc2c(c1)C(c1ccccc1)=NCc1c(C(=O)OCC)ncn1-2 | 102 | 1.7 | 13.9 | 47.6 | 107 | 1.5 | 11.2 | 41.4 | – | – | – | – | – | – | – | – | –
2 | C#Cc1ccc2c(c1)C(c1ccccn1)=NCc1c(C(=O)NC)ncn1-2 | 110 | 110 | 106 | 104 | 110 | – | – | 109 | 182 | 122 | 376 | 163 | 226 | 140 | 171 | 117 | Stability [17]: 136.4%; Stability [18]: 126%
3 | C#Cc1ccc2c(c1)C(c1ccccn1)=NCc1c(C(=O)OCC)ncn1-2 | 95.4 | 76.1 | 90.4 | 103 | 93.8 | 80.2 | 95.6 | 106 | – | – | – | – | – | – | – | – | –
4 | C#Cc1ccc2c(c1)C(c1ccccc1F)=NCc1c(C(=O)NC)ncn1-2 | 108 | 103 | 103 | 96.8 | 116 | 92.3 | 95.9 | 97.3 | 361 | 326 | 485 | 349 | 287 | 241 | 201 | 152 | –
5 | C#Cc1ccc2c(c1)C(c1ccccn1)=NCc1c(C(=O)O)ncn1-2 | 88.3 | 85.9 | 86.1 | 91.4 | 97 | 110 | 105 | 102 | – | – | – | – | – | – | – | – | –
6 | C#Cc1ccc2c(c1)C(c1ccccc1)=NCc1c(-c3nc(C(C)C)no3)ncn1-2 | 119 | 96.6 | 108 | 109 | – | 90.8 | 110 | 100 | 291 | 175 | 381 | 195 | 281 | 160 | 150 | 107 | Activity [19]: inactive; Activity [20]: Active; Stability [21]: 137.5%
